Assay results published in ChEMBL document CHEMBL3352243, “Ligand-based virtual screening identifies a family of selective cannabinoid receptor 2 agonists” (Bioorg Med Chem, 2015).
Values after ≈ are worked out from the molar mass of the structure shown. Blank lines part the entries; values can stand above or below the compound they belong to.

Legend:
Cannabinoid receptor 2 [1] = target: T1, Cannabinoid receptor 2 (Homo sapiens, UniProt P34972); assay: Agonist activity at human CB2R expressed in CHO cells assessed as reduction in forskolin-induced cAMP accumulation by beta-galactosidase based complementation immunoassay; format: functional, cell-based
Summary of the method: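 hCB2R CHO-K1 cells plated overnight at 37 °C, 5% CO2; anti-cAMP antibody added, then compound (final 0.2% DMSO) with 20 μM forskolin for 30 min at 37 °C. Lysis/substrate 1 h, then EA detection reagent 3 h at room temperature; luminescence read and normalised to forskolin+solvent wells (100%). EC50 by 4-parameter nonlinear fit of pooled 3–4 independent experiments.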
Target sequence in this assay (P34972 whole entry): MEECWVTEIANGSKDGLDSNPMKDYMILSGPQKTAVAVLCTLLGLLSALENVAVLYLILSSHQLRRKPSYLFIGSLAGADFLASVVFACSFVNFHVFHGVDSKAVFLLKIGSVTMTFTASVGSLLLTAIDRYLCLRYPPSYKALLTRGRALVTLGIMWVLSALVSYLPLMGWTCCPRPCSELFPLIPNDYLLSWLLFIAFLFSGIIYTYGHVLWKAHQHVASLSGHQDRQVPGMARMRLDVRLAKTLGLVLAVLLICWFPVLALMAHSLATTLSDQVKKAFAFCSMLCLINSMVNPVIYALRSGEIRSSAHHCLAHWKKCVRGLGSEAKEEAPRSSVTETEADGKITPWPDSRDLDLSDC

Cannabinoid receptor 2 [2] = target: T1, Cannabinoid receptor 2; assay: Displacement of [3H]WIN-55212-2 from human CB2R expressed in CHO cells; format: cell-based
Summary of the method: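 Membranes from CHO cells expressing hCB2R incubated with test compound and tritiated WIN-55212 (0.8 nM), 2 h, 37 °C. Non-specific binding defined with 5 μM WIN-55212. Scintillation counting of bound ligand; Ki via Cheng–Prusoff with radioligand Kd; duplicate.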
Target sequence in this assay (P34972 whole entry): as above

Cannabinoid receptor 1 [3] = target: T2, Cannabinoid receptor 1 (Homo sapiens, UniProt P21554); assay: Displacement of [3H]CP55940 from human CB1R expressed in CHO cells; format: cell-based
Summary of the method: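 Membranes from CHO cells expressing hCB1R incubated with test compound and [3H]CP 55,940 (0.5 nM) for 2 h at 37 °C. Non-specific binding defined with 10 μM WIN-55212. Bound radioligand measured by scintillation counting. Ki from Cheng–Prusoff using radioligand Kd; run in duplicate.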

[4] = Aqueous kinetic solubility of the compound at pH 7 at 37 degC by turbidimetric assay; format: physicochemical; conditions: read-out: Kinetic_solubility
Summary of the method: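 Turbidimetric method: DMSO dilutions added to phosphate-buffered saline pH 7.4 at final 1, 3, 10, 30, 100 μM (1% DMSO), 7 replicates per concentration. Incubated 2 h at 37 °C, then absorbance read at 620 nm. Value is the mid-point of the precipitation range between upper and lower solubility limits.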

Cannabinoid receptor 2 [5] = target: T1, Cannabinoid receptor 2; assay: Agonist activity at human CB2R expressed in CHO cells assessed as reduction in forskolin-induced cAMP accumulation at 3 uM by beta-galactosidase based complementation immunoassay; format: functional, cell-based; parameters: reference not given here
Summary of the method: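 CHO-K1 cells expressing hCB2R, 15,000 per well, incubated overnight at 37 °C, 5% CO2, then anti-cAMP antibody added. Test agent at single concentration with 20 μM forskolin (0.2% DMSO final), 30 min at 37 °C. Lysis/substrate 1 h, then EA reagent 3 h, both at rt in the dark; luminescence read and expressed as % of forskolin+solvent control wells.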
Target sequence in this assay (P34972 whole entry): as above

Cannabinoid receptor 2 [6] = target: T1, Cannabinoid receptor 2; assay: Agonist activity at human CB2R expressed in CHO cells assessed as reduction in forskolin-induced cAMP accumulation at 1 uM by beta-galactosidase based complementation immunoassay; parameters: reference not given here
Target sequence in this assay (P34972 whole entry, looked up): as the sequence (P34972 whole entry) above

Cannabinoid receptor 1 [7] = target: T2, Cannabinoid receptor 1; assay: Agonist activity at human CB1R expressed in CHO cells assessed as reduction in forskolin-induced cAMP accumulation by beta-galactosidase based complementation immunoassay; format: functional, cell-based
Summary of the method: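 CHO-K1 cells expressing hCB1R, 15,000 per well, incubated overnight at 37 °C, 5% CO2, then given anti-cAMP antibody. Compounds were added with 20 μM forskolin (final DMSO 0.2%) for 30 min at 37 °C. Lysis/substrate step 1 h and EA detection 3 h, both at rt in the dark, then luminescence read.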

Liver = assay: Half life in mouse liver microsomes in presence of NADPH by LC-MS/MS method; format: ADME
Summary of the method: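 Mouse liver microsomes incubated with compound at 37 °C with NADPH. Reactions stopped with methanol containing internal standard, centrifuged, supernatant analysed by LC–MS/MS.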

T2 sequence (P21554 whole entry): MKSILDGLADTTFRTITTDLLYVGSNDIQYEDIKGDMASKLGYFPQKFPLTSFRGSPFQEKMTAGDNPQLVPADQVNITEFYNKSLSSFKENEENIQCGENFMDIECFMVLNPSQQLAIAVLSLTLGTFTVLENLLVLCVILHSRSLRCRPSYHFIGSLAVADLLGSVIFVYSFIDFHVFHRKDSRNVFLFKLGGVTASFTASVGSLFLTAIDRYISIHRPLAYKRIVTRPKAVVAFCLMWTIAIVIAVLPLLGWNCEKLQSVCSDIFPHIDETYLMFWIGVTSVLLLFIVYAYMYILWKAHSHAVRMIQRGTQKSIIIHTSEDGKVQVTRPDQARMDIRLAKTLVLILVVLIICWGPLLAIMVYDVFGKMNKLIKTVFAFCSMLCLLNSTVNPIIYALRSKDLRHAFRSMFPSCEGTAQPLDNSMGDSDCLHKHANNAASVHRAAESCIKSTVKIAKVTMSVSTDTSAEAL

Structure (SMILES): N#Cc1ccccc1C[S+]([O-])c1nnc2c(n1)[nH]c1ccccc12 (stereo not drawn)
- EC50 (Cannabinoid receptor 2 [1]): 3550 nM

- EC50 (Cannabinoid receptor 2 [1]): > 3000 nM
Structure (SMILES): CSc1nnc2c(n1)[nH]c1ccccc12

Structure (SMILES): N#Cc1ccccc1CSc1nnc2c3ccccc3n(C(=O)c3ccccc3)c2n1
- EC50 (Cannabinoid receptor 2 [1]): 113 nM
- Ki (Cannabinoid receptor 2 [2]): 300 nM
- Ki (Cannabinoid receptor 1 [3]): > 10000 nM
- solubility kinetic [4]: 2 µM (≈ 0.843 µg/mL)

- EC50 (Cannabinoid receptor 2 [1]): > 3000 nM
Structure (SMILES): N#Cc1ccccc1CSc1nnc2c3ccccc3n(C(=O)OCc3ccccc3)c2n1

- Activity (Cannabinoid receptor 2 [5]): 36.7%
- Activity (Cannabinoid receptor 2 [6]): 76.3%
Structure (SMILES): C=CCn1c(SCCCC)nc2sc3c(c2c1=O)CC(C)(C)OC3

Structure (SMILES): O=[N+]([O-])c1ccccc1CSc1nnc2c(n1)[nH]c1ccccc12
- EC50 (Cannabinoid receptor 2 [1]): 33 nM
- EC50 (Cannabinoid receptor 1 [7]): > 30000 nM
- Ki (Cannabinoid receptor 2 [2]): 155 nM
- Ki (Cannabinoid receptor 1 [3]): > 60000 nM
- t1/2 (Liver): 43 min

- EC50 (Cannabinoid receptor 2 [1]): > 3000 nM
Structure (SMILES): N#Cc1ccccc1CSc1nnc2c3ccccc3n(S(=O)(=O)c3ccccc3[N+](=O)[O-])c2n1

Structure (SMILES): N#Cc1cccc(CSc2nnc3c(n2)[nH]c2ccccc23)c1
- EC50 (Cannabinoid receptor 2 [1]): 6450 nM
- EC50 (Cannabinoid receptor 1 [7]): > 30000 nM

- EC50 (Cannabinoid receptor 2 [1]): > 3000 nM
Structure (SMILES): Fc1ccccc1CSc1nnc2c(n1)[nH]c1ccccc12

- Activity (Cannabinoid receptor 2 [5]): 76%
- Activity (Cannabinoid receptor 2 [6]): 102%
Structure (SMILES): CCCCCCSc1nnc2c(n1)[nH]c1ccccc12

- Activity (Cannabinoid receptor 2 [5]): 39.9%
- Activity (Cannabinoid receptor 2 [6]): 63.2%
Structure (SMILES): CCCCCCSC1=C(C#N)C(c2cccc([N+](=O)[O-])c2)NC(=O)N1 (stereo not drawn)

Structure (SMILES): Fc1ccccc1CSc1nnc2c3ccccc3n(Cc3ccccc3)c2n1
- EC50 (Cannabinoid receptor 2 [1]): 850 nM
- Ki (Cannabinoid receptor 2 [2]): 215 nM
- Ki (Cannabinoid receptor 1 [3]): 275 nM

Structure (SMILES): N#Cc1ccccc1CSc1nnc2c3ccccc3n(C(=O)N3CCOCC3)c2n1
- EC50 (Cannabinoid receptor 2 [1]): 92 nM
- solubility kinetic [4]: 10.5 µM (≈ 4.52 µg/mL)

Structure (SMILES): CCCCSc1nnc2c(n1)[nH]c1ccccc12
- EC50 (Cannabinoid receptor 2 [1]): 296 nM
- solubility kinetic [4]: 2 µM (≈ 0.517 µg/mL)
- Activity (Cannabinoid receptor 2 [5]): 57.2%
- Activity (Cannabinoid receptor 2 [6]): 52.1%

Structure (SMILES): N#Cc1ccccc1CSc1nnc2c(n1)[nH]c1ccccc12
- EC50 (Cannabinoid receptor 2 [1]): 112 nM
- EC50 (Cannabinoid receptor 1 [7]): > 30000 nM
- Ki (Cannabinoid receptor 2 [2]): 355 nM
- Ki (Cannabinoid receptor 1 [3]): > 60000 nM
- solubility kinetic [4]: 3.75 µM (≈ 1.19 µg/mL)
- t1/2 (Liver): 46 min

Structure (SMILES): O=C(c1ccccc1)n1c2ccccc2c2nnc(SCc3ccccc3[N+](=O)[O-])nc21
- EC50 (Cannabinoid receptor 2 [1]): 75 nM
- Ki (Cannabinoid receptor 2 [2]): 235 nM
- Ki (Cannabinoid receptor 1 [3]): > 60000 nM

- EC50 (Cannabinoid receptor 2 [1]): > 3000 nM
Structure (SMILES): FC(F)(F)Oc1ccccc1CSc1nnc2c(n1)[nH]c1ccccc12

Structure (SMILES): N#Cc1ccccc1CSc1nnc2c(n1)[nH]c1cccc(Br)c12
- EC50 (Cannabinoid receptor 2 [1]): 39 nM
- EC50 (Cannabinoid receptor 1 [7]): 20000 nM
- Ki (Cannabinoid receptor 2 [2]): 22.5 nM
- Ki (Cannabinoid receptor 1 [3]): 3200 nM
- t1/2 (Liver): 5 min

Structure (SMILES): COc1ccc(C(=O)n2c3ccccc3c3nnc(SCc4ccccc4C#N)nc32)cc1OC
- EC50 (Cannabinoid receptor 2 [1]): 160 nM

- Activity (Cannabinoid receptor 2 [5]): 110%
- Activity (Cannabinoid receptor 2 [6]): 129%
Structure (SMILES): CCCCCSc1nnc2c3ccccc3n(C)c2n1

- EC50 (Cannabinoid receptor 2 [1]): > 3000 nM
Structure (SMILES): Cn1c2ccccc2c2nnc(SCc3ccccc3C#N)nc21

- Activity (Cannabinoid receptor 2 [5]): 73.1%
- Activity (Cannabinoid receptor 2 [6]): 86.2%
Structure (SMILES): CCCCCSc1nnc2c(n1)[nH]c1ccccc12

- EC50 (Cannabinoid receptor 2 [1]): > 3000 nM
Structure (SMILES): N#Cc1ccccc1CSc1nnc2c(n1)[nH]c1cc(Br)ccc12

Structure (SMILES): c1ccc(CSc2nnc3c(n2)[nH]c2ccccc23)cc1
- EC50 (Cannabinoid receptor 2 [1]): 10000 nM
- EC50 (Cannabinoid receptor 1 [7]): > 30000 nM

- EC50 (Cannabinoid receptor 2 [1]): > 3000 nM
Structure (SMILES): FC(F)(F)c1ccccc1CSc1nnc2c(n1)[nH]c1ccccc12

- EC50 (Cannabinoid receptor 2 [1]): > 3000 nM
Structure (SMILES): CC(=O)n1c2ccccc2c2nnc(SCc3ccccc3C#N)nc21

Structure (SMILES): N#Cc1ccccc1CSc1nnc2c3ccccc3n(Cc3ccccc3)c2n1
- EC50 (Cannabinoid receptor 2 [1]): 214 nM
- EC50 (Cannabinoid receptor 1 [7]): 1550 nM
- Ki (Cannabinoid receptor 2 [2]): 11 nM
- Ki (Cannabinoid receptor 1 [3]): 61 nM
- t1/2 (Liver): < 5 min

Structure (SMILES): CCCCn1c2ccccc2c2nnc(SCc3ccccc3C#N)nc21
- EC50 (Cannabinoid receptor 2 [1]): 106 nM
- t1/2 (Liver): < 5 min

- Activity (Cannabinoid receptor 2 [5]): 61.6%
- Activity (Cannabinoid receptor 2 [6]): 93.5%
Structure (SMILES): CCCCSc1nnc(-c2ccccc2N)c(O)n1

Structure (SMILES): COC(=O)CCCC(=O)n1c2ccccc2c2nnc(SCc3ccccc3C#N)nc21
- EC50 (Cannabinoid receptor 2 [1]): 42 nM
- solubility kinetic [4]: 3.75 µM (≈ 1.67 µg/mL)

Structure (SMILES): N#Cc1ccccc1CSc1nnc2c3ccccc3n(C(=O)c3cccc(C(F)(F)F)c3)c2n1
- EC50 (Cannabinoid receptor 2 [1]): 27 nM

Structure (SMILES): N#Cc1ccccc1CSc1nnc2c3ccccc3n(C(=O)C3CCCCC3)c2n1
- EC50 (Cannabinoid receptor 2 [1]): 32 nM
- Ki (Cannabinoid receptor 2 [2]): 30 nM
- Ki (Cannabinoid receptor 1 [3]): > 60000 nM

- EC50 (Cannabinoid receptor 2 [1]): > 3000 nM
Structure (SMILES): N#Cc1ccccc1CSc1nnc2c(n1)[nH]c1ccc(Br)cc12

Structure (SMILES): N#Cc1ccccc1CSc1nnc2c3ccccc3n(Cc3ccccc3[N+](=O)[O-])c2n1
- EC50 (Cannabinoid receptor 2 [1]): 53 nM
- EC50 (Cannabinoid receptor 1 [7]): > 30000 nM
- Ki (Cannabinoid receptor 2 [2]): 290 nM
- Ki (Cannabinoid receptor 1 [3]): > 60000 nM

Structure (SMILES): Cc1ccccc1-c1cccc2[nH]c3nc(SCc4ccccc4C#N)nnc3c12
- EC50 (Cannabinoid receptor 2 [1]): 4300 nM
